ChEMBL document CHEMBL2203171, “The use of small molecule probes to study spatially separated stimulus-induced signaling pathways” (Bioorg Med Chem Lett, 2012)
Active and inactive are the calls of the source. The rule behind the calls is not given here.

Target: T1, Inhibitor of nuclear factor kappa-B kinase subunit beta (Mus musculus) (UniProt O88351)
T1 sequence (whole entry): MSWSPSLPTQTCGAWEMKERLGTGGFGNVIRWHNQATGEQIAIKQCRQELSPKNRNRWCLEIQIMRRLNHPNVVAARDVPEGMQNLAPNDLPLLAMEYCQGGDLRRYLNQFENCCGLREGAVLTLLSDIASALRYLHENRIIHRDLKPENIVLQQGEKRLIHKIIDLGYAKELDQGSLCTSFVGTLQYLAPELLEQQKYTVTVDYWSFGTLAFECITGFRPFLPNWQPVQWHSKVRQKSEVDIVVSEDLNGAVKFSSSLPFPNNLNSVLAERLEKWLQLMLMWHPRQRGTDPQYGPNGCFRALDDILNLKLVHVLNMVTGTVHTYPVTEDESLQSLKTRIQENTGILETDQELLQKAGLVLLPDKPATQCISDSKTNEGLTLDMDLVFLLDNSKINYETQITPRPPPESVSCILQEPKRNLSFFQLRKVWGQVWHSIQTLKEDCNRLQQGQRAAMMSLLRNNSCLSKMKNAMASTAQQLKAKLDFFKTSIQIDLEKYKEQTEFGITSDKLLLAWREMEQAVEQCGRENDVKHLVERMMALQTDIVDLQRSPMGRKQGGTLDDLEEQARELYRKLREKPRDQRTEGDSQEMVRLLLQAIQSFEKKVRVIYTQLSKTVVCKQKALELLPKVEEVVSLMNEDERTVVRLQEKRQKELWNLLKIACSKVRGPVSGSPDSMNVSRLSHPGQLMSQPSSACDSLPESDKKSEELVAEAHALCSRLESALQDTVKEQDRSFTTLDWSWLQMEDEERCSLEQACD
Test: Inhibition of IKKbeta in C57BL/6 mouse BMDM cells assessed as inhibition of LPS-induced IkappaBalpha phosphorylation at 25 uM after 5 mins by Western blot analysis
Format: cell-based
Procedure, shortened: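 C57BL/6 marrow-derived macrophages were cultured in 70% growth medium/30% L929-conditioned medium and refreshed 12-14 h before stimulation. Stimuli were TNF 40 ng/ml or LPS 100 ng/ml, ± compound at 25 μM from a 200x DMSO stock. Western blots tracked IKK, p38, IκBα and phospho-RelA. Results from three independent experiments were quantitated and normalized.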

inhibition: Active
SMILES: O=C(CCCCCN1C(=O)C=CC1=O)Oc1ccc2cc(C(C(=O)NCc3ccccc3)N(C(=O)Cc3ccc4c(c3)OCO4)C3CC3)ccc2c1 (stereo unspecified)
